A selection: hits, their analogues and other compounds. The true share with any hit is near 3.4%.
ANO1 block – blocks the mouse calcium-activated chloride channel TMEM16A; Q8BHY3; HEK293 TMEM16A/YFP iodide influx fluorescence, ionomycin; normalized B-score (activity score, 25-100; higher = stronger inhibition) at 10 µM; 1.2% of 310,000 active;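 active means ratio plate-corrected score three or more library SD toward inhibition, starting fluorescence score within five deviations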;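 further: score derived from kinetic fluorescence span divided by baseline fluorescence per well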
MC4R antag cAMP – blocks human MC4R cAMP signaling | P32245 | MC4R-expressing cells, MTII-stimulated cAMP, LANCE TR-FRET | inhibition, % at 6.5 µM | 0.48% of 360,000 active;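 active means inhibition above its plate's cutoff, the mean of tested wells on that plate plus 3 SD, cut at about 29% in these data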;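 further: 0% = Melanotan II alone and 100% = Melanotan II plus saturating MCL0020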
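Material – human MC4R-expressing U2OS cells · Repeats – no replicates · Detection – TR-FRET with Eu-cAMP and labeled anti-cAMP, 671 nm · Times – compound 30 min, challenge 1 h, detection 1 h · Compound – single nominal compound dose of 6.5 µM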
TMEM16A act – activators or potentiators of mouse TMEM16A chloride channel; Q8BHY3; HEK293 TMEM16A/YFP-H148Q/I152L, iodide quench fluorescence; stronger effect = lower value; B-score at 10 µM; 0.3% of 340,000 active; AID 623877;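 active means fluorescence-ratio B-score plate-corrected deviation score at least 3 library SD below zero, with starting fluorescence score within 5 deviations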;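 further: channel opened by trigger with iodide after compound preincubation; score built on the fluorescence ratio of max minus min over baseline; more negative score means more quench and so TMEM16A activation or potentiation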
MC4R ag barr – agonists of human melanocortin 4 receptor (MC4R) beta-arrestin; activation, % at 8.9 µM; U2OS MC4R beta-arrestin complementation, luminescence; percent of melanotan II response, DMSO zero; 0.98% of 360,000 active; P32245;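 active means activation above a per-plate cutoff, the mean activation of sample wells on that plate plus 3 SD, cut at about 8% in these data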
HTR2A ag – mouse HTR2A agonism via beta-arrestin recruitment; P35363; CHO-K1 mHTR2A beta-arrestin complementation, luminescence; percent of 30 µM serotonin response; 0.66% of 360,000 active; activation, % at 7.6 µM;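 active means activation above a run cutoff, the mean activation of all tested compounds plus 3 SD, cut at about 14% in these data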;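 further: 0% = plate median of compound wells and 100% = 30 µM serotonin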
beta cell repl – inducers of beta-cell replication in MIN6 cells; MIN6 cells proliferation, ATPlite luminescence, 48 h; cells starved in 0.2% serum; 100% = growth in 10% serum; proliferation, % at 10 µM; 0.29% of 330,000 active; AID 2380;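 active means compounds whose signal lies at least 3.5 SD above the mean of all wells on their plate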;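 further: 0% = DMSO-treated cells in low-serum medium and 100% = 10% serum control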
MC4R barr ag – human MC4R beta-arrestin agonism confirmation; U2OS MC4R beta-arrestin recruitment, luminescence; scaled DMSO 0%, Melanotan II 100%; 31% of 2,400 active; activation, % at 8.9 µM; shares compounds with MC4R ag barr;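 active means mean activation across replicates above the hit cutoff set in the earlier primary screen, cut at about 8% in these data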
MOR-DOR barr ag – counter-screen for MC4R agonists: agonists of mu-delta opioid heterodimer; shares compounds with MC4R ag barr; activation, % at 9.2 µM; 5.8% of 2,400 active; U2OS PathHunter beta-arrestin, beta-gal luminescence; percent of deltorphin B response, DMSO zero;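 active means mean activation across replicates exceeds the hit threshold derived in the earlier primary screen, cut at about 18% in these data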;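 further: 100% = deltorphin B at 0.9 µM final and 0% = DMSO alone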
Target sequence (P35372 whole entry, looked up): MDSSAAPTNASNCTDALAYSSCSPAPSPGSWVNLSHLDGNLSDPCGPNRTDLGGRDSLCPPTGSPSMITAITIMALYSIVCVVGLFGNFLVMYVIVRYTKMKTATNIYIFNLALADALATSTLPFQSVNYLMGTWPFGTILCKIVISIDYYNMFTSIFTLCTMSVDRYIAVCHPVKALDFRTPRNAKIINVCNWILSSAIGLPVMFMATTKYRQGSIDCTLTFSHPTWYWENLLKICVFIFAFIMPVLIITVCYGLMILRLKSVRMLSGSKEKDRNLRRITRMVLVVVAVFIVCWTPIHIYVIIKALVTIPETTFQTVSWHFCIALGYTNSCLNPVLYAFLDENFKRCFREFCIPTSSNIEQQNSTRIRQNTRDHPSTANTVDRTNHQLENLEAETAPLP
Target sequence (P41143 whole entry, looked up): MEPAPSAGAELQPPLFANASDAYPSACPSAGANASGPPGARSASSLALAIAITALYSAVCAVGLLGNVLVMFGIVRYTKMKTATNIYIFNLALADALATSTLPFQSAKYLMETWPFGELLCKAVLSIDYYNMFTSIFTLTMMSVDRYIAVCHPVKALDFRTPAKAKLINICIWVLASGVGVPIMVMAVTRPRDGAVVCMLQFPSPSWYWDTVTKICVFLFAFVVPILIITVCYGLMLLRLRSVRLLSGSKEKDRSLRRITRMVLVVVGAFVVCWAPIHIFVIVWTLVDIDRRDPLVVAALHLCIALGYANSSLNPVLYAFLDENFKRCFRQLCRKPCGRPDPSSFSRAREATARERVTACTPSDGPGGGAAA
Numbers without * were called inactive; i = inactive; . = no result shown.

SMILES	ANO1 block	MC4R antag cAMP	TMEM16A act	MC4R ag barr	HTR2A ag	beta cell repl	MC4R barr ag	MOR-DOR barr ag
O=C(Nc1ccc2c(c1)Cc1ccccc1-2)c1ccccc1F	i	5.9	i	10.7*	0.6	-2.0	1.2	4.9
Cc1cc(C)c(OCC(=O)OCC(=O)NNC(=O)c2ccccc2F)c(C)c1	.	10.0	i	1.1	0.0	2.4	.	.
O=C(Oc1ccc(-c2cnc3ccccc3n2)cc1)c1ccco1	i	-8.3	i	18.1*	3.6	-0.9	-2.7	3.4
COc1cccc(CN(C)C(=O)c2cc(-c3ccc(OC)c(OC)c3)nc3ccccc23)c1	i	3.0	i	-0.5	10.0	2.6	.	.
N#C/C(=C\c1cn(CCOc2ccccc2)c2ccccc12)C(=O)NCc1ccco1	i	19.8	i	21.4*	2.3	-3.8	34.8*	8.9
OC(CN1CCN(c2cccc(Cl)c2)CC1)c1ccccc1 (centres undefined)	i	4.1	i	1.0	-5.9	-3.8	.	.
COc1ccc(C2=Nn3c(nnc3-c3cccnc3)SC2)cc1OC	i	-17.2	i	-0.6	-1.1	2.5	.	.
CCOc1ccc(-n2cnnn2)cc1S(=O)(=O)NCc1ccccc1	i	-3.4	i	15.7*	-1.6	-3.7	-1.0	2.1
Cc1ccc(C2=NN(C(=O)c3cccs3)C(c3ccccc3O)C2)cc1 (centres undefined)	i	9.7	i	17.8*	-1.0	-5.2	30.2*	4.5
COC(=O)NCC(c1ccco1)N1CCN(c2ccc(F)cc2)CC1 (centres undefined)	i	0.0	i	-2.3	-1.7	0.0	.	.
COc1ccc(-c2c3c(cc4ncn(Cc5ccccc5)c24)COC3=O)cc1	.	4.2	i	-0.6	3.1	-2.2	.	.
CC(=O)/C(C#N)=C1\NC(=O)C(Cc2ccccc2Cl)S1 (centres undefined)	i	0.9	.	-0.9	0.3	-0.8	.	.
Cc1cc(CSc2ccccc2)ccc1NC(=O)c1ccc(Cl)c([N+](=O)[O-])c1	i	10.9	i	21.6*	-4.8	0.0	2.9	5.2
Cc1ccc(SCc2ccc(C(=O)Nc3cccc([N+](=O)[O-])c3C)cc2)cc1	i	3.5	i	23.0*	-17.4	-0.7	5.9	4.7
Cc1cccc(NC(=O)c2oc(=O)c3ccccc3c2-c2ccccc2)c1C	i	9.7	i	11.1*	6.2	-3.0	1.0	3.4
COC(=O)c1c(C)[nH]c(C(=O)OCc2csc(CC(=O)Nc3ccccc3C)n2)c1C	.	-0.2	i	-1.3	-3.6	-0.3	.	.
O=C(Nc1ccc(Oc2ccccc2)cc1)C1CCCN(c2ncccn2)C1 (centres undefined)	i	4.0	i	9.9*	0.4	-2.3	0.3	2.6
O=CN1N=C(c2ccccc2)CC1c1ccc(Cl)cc1 (centres undefined)	i	15.7	i	0.7	0.9	0.2	.	.
Cc1nn(CC(=O)NCc2cccc3ccccc23)c(=O)c2ccccc12	i	-3.5	i	19.0*	-2.2	0.8	4.1	4.5
Cc1ccccc1OCCn1cc(/C=C(\C#N)C(=O)NCc2ccco2)c2ccccc21	i	4.2	i	25.6*	-3.3	-5.2	12.0*	6.0
COc1ccc(C(C(=O)NCc2ccccc2)n2c(-c3ccccn3)nc3ccccc32)cc1 (centres undefined)	.	.	.	.	-5.8	.	.	.
NC(=S)N/N=C/c1ccccc1OCCSc1ccc(Cl)cc1	i	-13.2	i	11.1*	0.3	0.0	1.2	5.7
Nc1ccc(S(=O)(=O)Nc2nccc(/C=C/c3ccc(Cl)cc3)n2)cc1	i	5.0	i	21.3*	-2.5	-2.8	-0.8	2.5
Cn1c(C(=O)N2CCN(c3ccc(Cl)cc3)CC2)cc2c(=O)[nH]c3ccccc3c21	i	-4.1	i	-0.3	-5.5	-1.0	.	.
O=C(NC(=O)c1cccc(F)c1)Nc1nc(-c2ccc(F)cc2)cc(C(F)(F)F)n1	i	5.9	i	0.2	3.0	-0.5	.	.
SMILES	ANO1 block	MC4R antag cAMP	TMEM16A act	MC4R ag barr	HTR2A ag	beta cell repl	MC4R barr ag	MOR-DOR barr ag
CN(C)CCCNC(=O)c1ccc(-c2nc(-c3ccc(Cl)cc3)cs2)cc1	i	17.4	i	15.7*	-6.7	-6.1	56.4*	6.3
Cc1nc(NC(=O)c2cccc(-c3cc4ccccc4oc3=O)c2)ccc1Br	i	-4.8	i	24.1*	2.4	-5.1	16.9*	12.0
CN(Cc1ccc(C(C)(C)C)cc1)C(=O)C1CSC2(C)CCC(=O)N12 (centres undefined)	.	5.9	i	-1.1	-4.7	-1.0	.	.
CCOc1ccc(-n2nnnc2SCC(=O)c2ccccc2)cc1	i	10.3	i	16.0*	5.7	-6.1	-2.8	1.6
C=CCOc1ccc(/C=N/N2C(=O)C(CC(=O)Nc3ccc(F)cc3F)SC2=NC)cc1 (centres undefined)	i	6.2	i	10.9*	0.9	-4.6	0.3	4.4
CC(=O)CSc1nc(C(F)(F)F)cc(=O)n1-c1ccccc1	i	-9.3	i	-2.2	-2.1	1.4	.	.
COc1ccc(-n2nc(C(=O)NCC(=O)Nc3ccccn3)c3ccccc3c2=O)cc1Cl	.	-3.0	i	15.3*	4.0	-2.1	24.3*	8.6
COc1cc(OC)cc(C(=O)NCC(C)NC(=O)c2cc(OC)cc(OC)c2)c1 (centres undefined)	i	13.5	i	-1.4	-4.3	-0.2	.	.
CCOc1ccc(NC(=O)CC(c2ccccc2)c2ccc(F)cc2)cc1 (centres undefined)	i	4.5	i	16.8*	-6.5	-1.4	-0.2	5.5
COc1ccc(NC(=O)c2cc(-c3cc(C)c(C)cc3O)n[nH]2)c(OC)c1	i	2.1	i	14.8*	-1.9	0.4	3.0	5.6
O=C(CSCCc1ccccn1)Nc1ccccn1	i	9.2	i	0.0	-5.9	-1.4	.	.
COc1ccc(NC(=O)c2c(Nc3ccccc3)sc(C(=O)c3ccc(F)cc3)c2N)cc1	100*	1.4	i	12.1*	-1.2	-5.8	13.7*	8.8
CCOc1ccc(Br)cc1CC(=O)O	i	-2.8	i	-0.2	-2.5	-1.4	.	.
COc1ccccc1-c1cccc(-c2nc(C(=O)Nc3nccs3)cc3c2[C@H](CCO)N(C(C)=O)C3)c1	.	.	.	.	2.7	.	.	.
CCN1CCC(O)(/C=C/c2ccc(C(C)C)cc2)C(C(=O)/C=C/c2ccc(C(C)C)cc2)C1 (centres undefined)	.	4.0	i	11.7*	-9.3	.	17.4*	13.7
